Source: ChEMBL document CHEMBL2390890, “Optimization of a novel potent and selective bacterial DNA helicase inhibitor scaffold from a high throughput screening hit” (Bioorg Med Chem Lett, 2013)
Active and inactive are the calls of the source. No cut-off for these calls is given here.

Tests used:
[1] = Inhibition of Bacillus anthracis replicative DNA helicase using Hel-5'FAM:Hel-3'BHQ as substrate assessed as DNA duplex strand unwinding by FRET assay
[2] = Inhibition of Staphylococcus aureus replicative DNA helicase using Hel-5'FAM:Hel-3'BHQ as substrate assessed as DNA duplex strand unwinding by FRET assay
Staphylococcus aureus [3] = test: (§1) Competitive inhibition of Staphylococcus aureus replicative DNA helicase using DNA as substrate by Dixon plot analysis
Summary of the method: (§2)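 FRET-based strand-unwinding assay with S. aureus replicative DNA helicase. An inhibitor dilution series was run at several oligonucleotide (DNA substrate) concentrations, the lowest being 3 nM. IC50 at each level came from 4-parameter curve fitting. Ki and the inhibition mode were derived from a Dixon plot of the DNA-variation data.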

HeLa = test: Cytotoxicity against human HeLa cells by MTT assay in presence of serum free media; type: cell-based
[4] = Selectivity index, ratio of CC50 for human HeLa cells to IC50 for Staphylococcus aureus replicative DNA helicase; type: functional
Staphylococcus aureus [5] = test: Inhibition of Staphylococcus aureus single-strand DNA-stimulated replicative DNA helicase ATPase activity assessed as release of inorganic phosphate at 50 uM after 30 mins by malachite green assay
Staphylococcus aureus [6] = test: (§3) Non-competitive inhibition of Staphylococcus aureus replicative DNA helicase using ATP as substrate
Summary of the method: (§4)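 S. aureus replicative DNA helicase was tested in a FRET-based unwinding assay. An inhibitor dilution series was run across several ATP concentrations. IC50 at each ATP level came from 4-parameter curve fitting, and the mode of inhibition was assigned from how IC50 shifted with ATP concentration.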

[7] = as §1; summary of the method: as §2
[8] = as §3; summary of the method: as §4
Bacillus anthracis = test: Antibacterial activity against Bacillus anthracis Sterne assessed as inhibition of incorporation of radiolabeled precursors into DNA; type: functional, organism-based

Compound | IC50 [1] [µM] | IC50 [2] [µM] | also measured
CSc1nc2ccc3nc(NC(=O)c4ccccc4F)sc3c2s1 | 50 | – | –
CSc1nc2ccc3nc(NC(=O)c4ccc(N5C(=O)CCC5=O)cc4)sc3c2s1 | 1.3 | – | –
COc1cccc(OC)c1C(=O)Nc1nc2ccc3nc(SC)sc3c2s1 | > 100 | – | –
COc1ccc(C(=O)Nc2nc3ccc4nc(SC)sc4c3s2)cc1 | 2.2 | – | –
CSc1nc2ccc3nc(NC(=O)CCc4ccccc4)sc3c2s1 | > 100 | – | –
CSc1nc2ccc3nc(NC(=O)c4cccc(F)c4)sc3c2s1 | 3.3 | – | –
CSc1nc2ccc3nc(NC(=O)CN4C(=O)CCC4=O)sc3c2s1 | > 100 | – | –
CSc1nc2ccc3nc(NC(=O)c4c(F)cccc4F)sc3c2s1 | 64.5 | – | –
COc1ccc(C(=O)Nc2nc3ccc4nc(SC)sc4c3s2)c(OC)c1 | > 100 | – | –
CSc1nc2ccc3nc(NC(=O)c4ccccc4Cl)sc3c2s1 | > 100 | – | –
CSc1nc2ccc3nc(NC(=O)c4cccc(Br)c4)sc3c2s1 | 2.3 | – | –
CSc1nc2ccc3nc(NC(=O)c4ccccc4Br)sc3c2s1 | > 100 | – | –
CSc1nc2ccc3nc(NC(=O)c4cccs4)sc3c2s1 | 90 | – | –
COc1cc(/C=N/c2nc3ccc4nc(SC)sc4c3s2)cc(OC)c1OC | – | > 100 | –
CSc1nc2ccc3nc(NC(=O)c4ccco4)sc3c2s1 | 102 | – | –
CNc1nc2ccc3nc(NC(=O)c4cc(OC)c(OC)c(OC)c4)sc3c2s1 | 0.2 | 0.2 | inhibition (Staphylococcus aureus [3]): Active; CC50 (HeLa): > 100 µM; Ratio CC50/IC50 [4]: >500; inhibition (Staphylococcus aureus [5]): inactive; inhibition (Staphylococcus aureus [6]): Active
CSc1nc2ccc3nc(NC(=O)c4cc(C)no4)sc3c2s1 | > 50 | – | –
COc1ccc(C(=O)Nc2nc3ccc4nc(SC)sc4c3s2)cc1OC | 2.1 | – | –
CSc1nc2ccc3nc(NC(=O)c4cccc([N+](=O)[O-])c4)sc3c2s1 | 2.8 | – | –
CSc1nc2ccc3nc(NC(=O)c4ccc(C)c(C)c4)sc3c2s1 | 3.2 | – | –
CNc1nc2ccc3nc(NC(=O)c4cccc(OC)c4)sc3c2s1 | 0.5 | 2.2 | Ki [7]: 2 µM; CC50 (HeLa): > 100 µM; inhibition (Staphylococcus aureus [5]): inactive; IC50 [8]: 2 µM

Compound | IC50 [1] [µM] | IC50 [2] [µM] | also measured
COc1cccc(C(=O)Nc2nc3ccc4nc(NCc5ccccc5)sc4c3s2)c1 | 75 | > 100 | –
CSc1nc2ccc3nc(NC(=O)c4ccc5c(c4)OCCO5)sc3c2s1 | 3 | – | –
COc1cc(C(=O)Nc2nc3ccc4nc(NCCN5CCOCC5)sc4c3s2)cc(OC)c1OC | 0.2 | 0.2 | CC50 (HeLa): 5.7 µM
COc1cc(C(=O)Nc2nc3ccc4nc(SC)sc4c3s2)cc(OC)c1OC | 0.7 | 0.4 | CC50 (HeLa): > 100 µM
CSc1nc2ccc3nc(NC(=O)c4ccccc4Oc4ccccc4)sc3c2s1 | > 100 | – | –
COc1cccc(C(=O)Nc2nc3ccc4nc(NC(C)C)sc4c3s2)c1 | 65 | 80 | –
CSc1nc2ccc3nc(NC(=O)c4ccc(N(C)C)cc4)sc3c2s1 | 2.4 | – | –
CSc1nc2ccc3nc(NC(=O)c4c(C)cnn4C)sc3c2s1 | > 50 | – | –
CSc1nc2ccc3nc(NC(=O)Cc4ccccc4)sc3c2s1 | 47 | – | –
COc1cc(CNc2nc3ccc4nc(SC)sc4c3s2)cc(OC)c1OC | – | > 100 | –
COc1c(C(=O)Nc2nc3ccc4nc(SC)sc4c3s2)cnn1C | > 100 | – | –
CSc1nc2ccc3nc(NC(=O)c4cccc(Cl)c4)sc3c2s1 | 5.3 | – | –
COc1cccc(C(=O)Nc2nc3ccc4nc(NCCN(C)C)sc4c3s2)c1 | 1 | 1 | –
COc1cc(OC)cc(C(=O)Nc2nc3ccc4nc(SC)sc4c3s2)c1 | 1.7 | – | –
CSc1nc2ccc3nc(NC(=O)c4ccc(Cl)cc4)sc3c2s1 | 5 | – | –
CCCNc1nc2ccc3nc(NC(=O)c4cccc(OC)c4)sc3c2s1 | 1.1 | 1.3 | CC50 (HeLa): < 0.08 µM
CCN(CC)S(=O)(=O)c1ccc(C(=O)Nc2nc3ccc4nc(SC)sc4c3s2)cc1 | > 100 | – | –
CCN(CC)c1ccc(C(=O)Nc2nc3ccc4nc(SC)sc4c3s2)cc1 | > 100 | – | –
COc1cc(C(=O)Nc2nc3ccc4nc(NCCO)sc4c3s2)cc(OC)c1OC | 0.2 | 0.3 | IC50 (Bacillus anthracis): 17 µM; inhibition (Staphylococcus aureus [3]): Active; CC50 (HeLa): > 100 µM; inhibition (Staphylococcus aureus [6]): Active
CSc1nc2ccc3nc(NC(=O)c4ccccc4C)sc3c2s1 | 6.6 | – | –
COc1cc(C(=O)Nc2nc3ccc4nc(N5CCN(C)CC5)sc4c3s2)cc(OC)c1OC | 0.2 | 0.2 | IC50 (Bacillus anthracis): 10 µM; CC50 (HeLa): 2.8 µM

Compound | IC50 [1] [µM] | IC50 [2] [µM] | also measured
CSc1nc2ccc3nc(NC(=O)c4ccc(C)cc4)sc3c2s1 | 7.6 | – | –
CSc1nc2ccc3nc(NC(=O)c4ccc(C#N)cc4)sc3c2s1 | 11 | – | –
COc1cc(C(=O)Nc2nc3ccc4nc(NCCN(C)C)sc4c3s2)cc(OC)c1OC | 0.2 | 0.2 | CC50 (HeLa): < 0.78 µM
CSc1nc2ccc3nc(NC(=O)c4cccc(N5C(=O)CCC5=O)c4)sc3c2s1 | 5 | 12 | CC50 (HeLa): > 100 µM
CSc1nc2ccc3nc(NC(=O)c4ccc(OC(C)C)cc4)sc3c2s1 | > 100 | – | –
CCOc1ccc(C(=O)Nc2nc3ccc4nc(SC)sc4c3s2)cc1 | 6.9 | – | –
CSc1nc2ccc3nc(NC(=O)C4CC4)sc3c2s1 | > 100 | – | –
CSc1nc2ccc3nc(NC(=O)COc4ccc(Cl)cc4Cl)sc3c2s1 | > 100 | – | –
COc1cccc(C(=O)Nc2nc3ccc4nc(NC5CCCCC5)sc4c3s2)c1 | 90 | > 100 | –
COc1cccc(C(=O)Nc2nc3ccc4nc(NCCO)sc4c3s2)c1 | 2.2 | 4.2 | CC50 (HeLa): > 100 µM
COc1cccc(C(=O)Nc2nc3ccc4nc(N5CCOCC5)sc4c3s2)c1 | 2.3 | 3 | CC50 (HeLa): > 100 µM
CSc1nc2ccc3nc(NC(=O)c4ccc(C(C)(C)C)cc4)sc3c2s1 | > 100 | – | –
COc1cccc(C(=O)Nc2nc3ccc4nc(SC)sc4c3s2)c1 | 12.5 | 6.6 | CC50 (HeLa): 12.4 µM
CSc1nc2ccc3nc(NC(=O)c4cccc(N(C)C)c4)sc3c2s1 | 36 | – | –
CSc1nc2ccc3nc(NC(=O)c4ccc(Oc5ccccc5)cc4)sc3c2s1 | > 100 | – | –
COC(=O)c1ccc(C(=O)Nc2nc3ccc4nc(SC)sc4c3s2)cc1 | 3.7 | – | –
COc1cccc(C(=O)Nc2nc3ccc4nc(NCCN5CCOCC5)sc4c3s2)c1 | 0.5 | 2.2 | CC50 (HeLa): 9.6 µM
COc1cccc(C(=O)Nc2nc3ccc4nc(NCC(C)C)sc4c3s2)c1 | 13 | 9 | CC50 (HeLa): 44 µM
CSc1nc2ccc3nc(NC(=O)c4cnccn4)sc3c2s1 | 28 | – | –
COc1cc2ccccc2cc1C(=O)Nc1nc2ccc3nc(SC)sc3c2s1 | > 50 | – | –
